{
  "source": "paper PMC4474499",
  "about": "(Science Advances, 2015)",
  "key": {"[1]": {"biological_target": "T1, human TLR3 (Homo sapiens, UniProt O15455)", "T1 sequence (O15455 24-904)": "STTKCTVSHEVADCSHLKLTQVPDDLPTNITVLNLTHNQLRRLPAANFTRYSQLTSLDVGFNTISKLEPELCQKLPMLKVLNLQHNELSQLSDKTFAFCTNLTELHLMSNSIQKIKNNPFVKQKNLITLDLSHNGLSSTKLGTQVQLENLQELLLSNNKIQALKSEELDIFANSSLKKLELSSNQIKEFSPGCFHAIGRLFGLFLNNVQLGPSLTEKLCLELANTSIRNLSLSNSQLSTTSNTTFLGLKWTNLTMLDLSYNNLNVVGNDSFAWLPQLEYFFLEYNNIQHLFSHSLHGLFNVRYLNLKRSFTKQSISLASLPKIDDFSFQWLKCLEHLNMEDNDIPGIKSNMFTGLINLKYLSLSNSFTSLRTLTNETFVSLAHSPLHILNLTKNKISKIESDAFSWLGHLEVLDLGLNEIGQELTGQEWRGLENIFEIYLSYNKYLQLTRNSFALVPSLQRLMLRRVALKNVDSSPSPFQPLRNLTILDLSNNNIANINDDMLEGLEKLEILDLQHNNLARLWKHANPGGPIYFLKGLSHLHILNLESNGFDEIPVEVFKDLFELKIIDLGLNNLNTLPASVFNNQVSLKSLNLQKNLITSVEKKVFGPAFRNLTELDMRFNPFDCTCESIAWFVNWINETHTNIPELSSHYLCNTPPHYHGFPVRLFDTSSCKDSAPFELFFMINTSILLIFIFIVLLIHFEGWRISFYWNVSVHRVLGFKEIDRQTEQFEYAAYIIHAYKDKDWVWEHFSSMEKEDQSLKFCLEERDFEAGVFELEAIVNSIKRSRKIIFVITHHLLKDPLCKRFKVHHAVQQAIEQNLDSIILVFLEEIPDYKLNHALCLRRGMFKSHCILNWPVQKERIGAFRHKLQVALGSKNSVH", "experiment": "SEAP reporter gene detection assay in HEK-Blue TLR3 cells", "type": "cell-based", "conditions": "0 to 20 μM, 24 hours", "procedure,_shortened": "(§1)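 HEK 293 cells stably carrying the human TLR and a SEAP reporter, 4 × 10^4/well, grown 24 h. Then 24 h in Opti-MEM/0.5% FBS with test compound. Positive controls: poly(I:C) 0–10.9 μg/ml (TLR3), LPS 0–36.5 ng/ml (TLR4), FLA-BS 0–10 μg/ml (TLR5), R848 0–6 μg/ml (TLR7, TLR8). Supernatant heated 30 min at 65°C, then CSPD substrate added; luminescence read after 20 min.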"}, "[2]": {"biological_target": "human TLR1/2 (Homo sapiens, UniProt O60603+Q15399)", "sequence (Q15399 25-580 limits assumed)": "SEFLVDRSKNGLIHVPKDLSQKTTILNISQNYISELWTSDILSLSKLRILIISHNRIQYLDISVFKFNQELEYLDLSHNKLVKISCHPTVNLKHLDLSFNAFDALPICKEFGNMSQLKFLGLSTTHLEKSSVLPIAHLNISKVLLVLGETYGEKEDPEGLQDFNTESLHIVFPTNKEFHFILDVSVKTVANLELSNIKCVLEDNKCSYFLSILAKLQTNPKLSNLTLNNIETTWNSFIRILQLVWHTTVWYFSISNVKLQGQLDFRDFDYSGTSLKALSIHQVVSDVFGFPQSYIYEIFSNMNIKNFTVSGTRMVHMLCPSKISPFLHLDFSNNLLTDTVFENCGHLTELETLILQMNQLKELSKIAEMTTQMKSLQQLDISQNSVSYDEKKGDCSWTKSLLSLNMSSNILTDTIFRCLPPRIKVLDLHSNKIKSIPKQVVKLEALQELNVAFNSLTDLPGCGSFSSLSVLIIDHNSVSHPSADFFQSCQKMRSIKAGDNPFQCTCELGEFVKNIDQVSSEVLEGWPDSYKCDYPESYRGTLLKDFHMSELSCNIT", "sequence (O60603 21-588 limits assumed)": "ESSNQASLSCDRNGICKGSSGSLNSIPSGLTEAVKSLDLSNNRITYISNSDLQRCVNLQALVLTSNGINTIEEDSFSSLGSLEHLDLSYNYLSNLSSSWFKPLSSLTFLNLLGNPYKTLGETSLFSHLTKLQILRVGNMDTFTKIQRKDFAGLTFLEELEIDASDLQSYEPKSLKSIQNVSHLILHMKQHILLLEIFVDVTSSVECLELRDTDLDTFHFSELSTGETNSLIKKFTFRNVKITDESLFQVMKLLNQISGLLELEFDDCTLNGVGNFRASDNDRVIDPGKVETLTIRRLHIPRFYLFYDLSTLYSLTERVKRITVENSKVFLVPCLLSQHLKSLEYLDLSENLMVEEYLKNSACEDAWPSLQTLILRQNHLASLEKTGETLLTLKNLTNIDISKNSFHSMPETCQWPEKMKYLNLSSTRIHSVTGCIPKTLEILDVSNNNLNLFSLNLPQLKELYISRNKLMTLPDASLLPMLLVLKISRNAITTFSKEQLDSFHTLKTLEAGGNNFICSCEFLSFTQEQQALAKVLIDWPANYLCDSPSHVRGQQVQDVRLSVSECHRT", "experiment": "Competition binding ELISA assay with biotin-labeled Pam3CSK4", "conditions": "50 nM (100 ng/ml) Biotin-Pam3, 0 to 7 μM CU-T12-9", "procedure,_shortened": "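Human TLR1 (5 μg/ml) plus TLR2 (4 μg/ml), or BSA, coated in 0.1 M acetate pH 5.0 overnight at 4°C. Blocked with 5% BSA 1 h. Biotin-Pam3CSK4 with or without test compound, 1 h RT. Then streptavidin-HRP (1:2000) 1 h, TMB 10–30 min, stopped with 1 M H3PO4. A450 read, 620 nm reference. Signal at zero compound set as 100%.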"}, "[3]": {"biological_target": "T2, human TLR8 (Homo sapiens, UniProt Q9NR97)", "T2 sequence (Q9NR97 27-1041)": "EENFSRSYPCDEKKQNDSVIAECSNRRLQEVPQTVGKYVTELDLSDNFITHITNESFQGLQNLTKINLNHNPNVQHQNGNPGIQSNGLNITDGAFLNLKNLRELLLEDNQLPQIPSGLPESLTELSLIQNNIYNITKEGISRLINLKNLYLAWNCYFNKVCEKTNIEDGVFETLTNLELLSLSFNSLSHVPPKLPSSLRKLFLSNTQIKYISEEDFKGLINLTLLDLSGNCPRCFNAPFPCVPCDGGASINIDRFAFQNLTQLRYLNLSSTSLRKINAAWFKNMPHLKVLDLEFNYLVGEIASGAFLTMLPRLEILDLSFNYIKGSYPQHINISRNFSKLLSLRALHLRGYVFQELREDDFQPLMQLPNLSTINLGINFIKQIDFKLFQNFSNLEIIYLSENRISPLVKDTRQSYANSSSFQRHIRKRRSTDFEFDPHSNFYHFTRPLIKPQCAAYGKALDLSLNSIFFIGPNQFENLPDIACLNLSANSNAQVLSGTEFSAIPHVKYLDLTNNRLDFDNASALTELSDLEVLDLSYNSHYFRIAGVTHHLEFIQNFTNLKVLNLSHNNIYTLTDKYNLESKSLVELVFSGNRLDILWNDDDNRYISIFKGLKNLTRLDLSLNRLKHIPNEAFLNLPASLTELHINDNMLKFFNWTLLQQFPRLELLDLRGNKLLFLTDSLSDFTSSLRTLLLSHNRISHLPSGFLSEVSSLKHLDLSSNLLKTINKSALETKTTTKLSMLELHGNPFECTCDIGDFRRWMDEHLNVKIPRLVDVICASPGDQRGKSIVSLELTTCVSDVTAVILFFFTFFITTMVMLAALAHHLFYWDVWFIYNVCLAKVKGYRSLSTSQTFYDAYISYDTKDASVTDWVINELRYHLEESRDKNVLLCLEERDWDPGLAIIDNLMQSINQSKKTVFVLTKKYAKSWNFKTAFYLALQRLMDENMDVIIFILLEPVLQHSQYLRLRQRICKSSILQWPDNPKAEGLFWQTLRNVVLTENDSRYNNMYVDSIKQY", "experiment": "SEAP reporter gene detection assay in HEK-Blue TLR8 cells", "type": "cell-based", "conditions": "0 to 20 μM, 24 hours", "procedure,_shortened": "as §1"}, "[4]": {"test_system": "Raw 264.7 cells", "experiment": "In vitro NO activation assay for Raw 264.7 cells", "type": "cell-based, mouse", "conditions": "Raw 264.7 cells, 24 hours", "procedure,_shortened": "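RAW 264.7 cells, 80,000/well, grown 24 h. Non-adherent cells removed; medium changed to unsupplemented RPMI 1640. Treated 24 h with test compound, or 66 nM (100 ng/ml) Pam3CSK4 as control. Supernatant reacted 15 min in the dark with 2,3-diaminonaphthalene in HCl, quenched with NaOH. Fluorescence read at ex 365/em 450 nm; nitrite calculated from a standard curve.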"}, "[5]": {"test_system": "primary rat macrophage cells", "experiment": "Primary peritoneal macrophage NO activation assay", "type": "cell-based", "conditions": "24 hours", "procedure,_shortened": "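Peritoneal cells from Sprague-Dawley rats collected by HBSS lavage, then red cells lysed. Seeded at 40,000/well in Iscove's medium with 10% FBS; adhered 2 h; non-adherent cells washed off; cultured overnight. Serum-free Iscove's then given with test compound, or 66 nM Pam3CSK4, for 24 h. Supernatant nitrite measured by diaminonaphthalene fluorescence.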"}},
  "data": [
    {"smiles": "CNc1ccc([N+](=O)[O-])cc1-n1cnc(-c2ccc(C(F)(F)F)cc2)c1", "note": "[CU-T12-9, N-methyl-4-nitro-2-(4-(4-(trifluoromethyl)phenyl)-1H-imidazol-1-yl)aniline]", "values": [
      {"measurement": "activation of SEAP signaling, TLR3", "setting": "[1]", "result": "not in other TLR-overexpressing cells"},
      {"measurement": "competition with Biotin-Pam3 binding to TLR1/2", "setting": "[2]", "result": "can compete"},
      {"measurement": "activation of SEAP signaling, TLR8", "setting": "[3]", "result": "not in other TLR-overexpressing cells"},
      {"measurement": "NO production", "setting": "[4]", "result": "efficiently triggered NO production"},
      {"measurement": "NO production", "setting": "[5]", "result": "efficiently triggered NO production"}
    ]}
  ]
}
